“And” between values parts separate entries of the source, which are not always exact repeats. Equal values may be shown once.
Tested on: HEK-293T
Experiment: Multiplex assay against HEK293T
Assay type: toxicity, cell-based
Conditions: human, number of replicates 2
Summary of the method: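 Compound was added to live cells that had been stained at seeding with Hoechst33342, BioTracker Green Microtubule Cytoskeleton Dye, MitoTracker Red and Annexin V Alexa Fluor 680, and imaging followed on a CQ1 microscope at 37°C and 5% CO2. CellPathfinder machine-learning gating divided cells into Hoechst high-intensity objects or normal cells, normal cells into healthy, pyknosed or fragmented nuclei, and pyknosed cells into mitotic or apoptotic. Tubulin, mitochondrial-mass and membrane-permeability phenotypes are per cents of healthy-nucleus cells.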

[1] = 12 h, 1 µM, compound concentration 1 uM
[2] = 12 h, 10 µM, compound concentration 10 uM
[3] = 24 h, 1 µM, compound concentration 1 uM
[4] = 24 h, 10 µM, compound concentration 10 uM
[5] = 48 h, 1 µM, compound concentration 1 uM
[6] = 48 h, 10 µM, compound concentration 10 uM

## Cc1ccc2c(c1CCC(=O)O)CC[C@@H](NS(=O)(=O)c1ccc(Cl)cc1)C2 [TERUTROBAN]
[1]
  Population Apoptotic (%): 59% and 56%
  Population Fragmented Nuclei (%): 2% and 4%
  Population Healthy Nuclei (%): 81%
  Population Hoechst High Intensity Objects (%): 7%
  Population Membrane Permeable-Phenotype (%): 3% and 2%
  Population Mitochondria Different-Phenotype (%): 20% and 14%
  Population Mitotic Cells (%): 40% and 43%
  Population Normal (%): 92%
  Population Pyknosed Nuclei (%): 15% and 14%
  Population Tubulin-Different-Phenotype (%): 47%
  Total Cell Count: 534 and 671
[2]
  Population Apoptotic (%): 55% and 71%
  Population Fragmented Nuclei (%): 5% and 3%
  Population Healthy Nuclei (%): 77% and 81%
  Population Hoechst High Intensity Objects (%): 8%
  Population Membrane Permeable-Phenotype (%): 4% and 1%
  Population Mitochondria Different-Phenotype (%): 24% and 20%
  Population Mitotic Cells (%): 44% and 28%
  Population Normal (%): 91%
  Population Pyknosed Nuclei (%): 17% and 15%
  Population Tubulin-Different-Phenotype (%): 70% and 50%
  Total Cell Count: 599 and 487
[3]
  Population Apoptotic (%): 65% and 40%
  Population Fragmented Nuclei (%): 7% and 6%
  Population Healthy Nuclei (%): 81% and 86%
  Population Hoechst High Intensity Objects (%): 6% and 9%
  Population Membrane Permeable-Phenotype (%): 3%
  Population Mitochondria Different-Phenotype (%): 6% and 5%
  Population Mitotic Cells (%): 35% and 59%
  Population Normal (%): 93% and 90%
  Population Pyknosed Nuclei (%): 10% and 6%
  Population Tubulin-Different-Phenotype (%): 30% and 25%
  Total Cell Count: 837 and 1016
[4]
  Population Apoptotic (%): 58% and 52%
  Population Fragmented Nuclei (%): 9% and 6%
  Population Healthy Nuclei (%): 79% and 84%
  Population Hoechst High Intensity Objects (%): 8% and 9%
  Population Membrane Permeable-Phenotype (%): 2% and 3%
  Population Mitochondria Different-Phenotype (%): 9% and 7%
  Population Mitotic Cells (%): 41% and 47%
  Population Normal (%): 91% and 90%
  Population Pyknosed Nuclei (%): 11% and 9%
  Population Tubulin-Different-Phenotype (%): 44% and 35%
  Total Cell Count: 911 and 714
[5]
  Population Apoptotic (%): 11%
  Population Fragmented Nuclei (%): 12% and 9%
  Population Healthy Nuclei (%): 82% and 86%
  Population Hoechst High Intensity Objects (%): 7% and 9%
  Population Membrane Permeable-Phenotype (%): 4% and 7%
  Population Mitochondria Different-Phenotype (%): 0% and 1%
  Population Mitotic Cells (%): 88%
  Population Normal (%): 92% and 90%
  Population Pyknosed Nuclei (%): 4% and 3%
  Population Tubulin-Different-Phenotype (%): 12% and 11%
  Total Cell Count: 2114 and 2407
[6]
  Population Apoptotic (%): 26% and 21%
  Population Fragmented Nuclei (%): 14% and 10%
  Population Healthy Nuclei (%): 80% and 86%
  Population Hoechst High Intensity Objects (%): 9% and 8%
  Population Membrane Permeable-Phenotype (%): 6% and 5%
  Population Mitochondria Different-Phenotype (%): 1%
  Population Mitotic Cells (%): 73% and 78%
  Population Normal (%): 90% and 91%
  Population Pyknosed Nuclei (%): 5% and 3%
  Population Tubulin-Different-Phenotype (%): 20% and 15%
  Total Cell Count: 1958 and 1618

## Cc1cc(NC(=O)c2cccc(NC(=O)/C=C/CN(C)C)c2)ccc1Nc1nccc(-c2cccnc2)n1
[1]
  Population Apoptotic (%): 41% and 60%
  Population Fragmented Nuclei (%): 3%
  Population Healthy Nuclei (%): 87%
  Population Hoechst High Intensity Objects (%): 11% and 10%
  Population Membrane Permeable-Phenotype (%): 4% and 2%
  Population Mitochondria Different-Phenotype (%): 40% and 30%
  Population Mitotic Cells (%): 58% and 40%
  Population Normal (%): 88% and 89%
  Population Pyknosed Nuclei (%): 9%
  Population Tubulin-Different-Phenotype (%): 93% and 92%
  Total Cell Count: 450 and 477
[2]
  Population Apoptotic (%): 63% and 71%
  Population Fragmented Nuclei (%): 1% and 3%
  Population Healthy Nuclei (%): 85% and 87%
  Population Hoechst High Intensity Objects (%): 8% and 11%
  Population Membrane Permeable-Phenotype (%): 2% and 1%
  Population Mitochondria Different-Phenotype (%): 35% and 50%
  Population Mitotic Cells (%): 36% and 28%
  Population Normal (%): 91% and 88%
  Population Pyknosed Nuclei (%): 12% and 9%
  Population Tubulin-Different-Phenotype (%): 95% and 97%
  Total Cell Count: 393 and 436
[3]
  Population Apoptotic (%): 62% and 53%
  Population Fragmented Nuclei (%): 5%
  Population Healthy Nuclei (%): 82% and 81%
  Population Hoechst High Intensity Objects (%): 11% and 10%
  Population Membrane Permeable-Phenotype (%): 2%
  Population Mitochondria Different-Phenotype (%): 36% and 28%
  Population Mitotic Cells (%): 37% and 46%
  Population Normal (%): 88% and 89%
  Population Pyknosed Nuclei (%): 12%
  Population Tubulin-Different-Phenotype (%): 92% and 90%
  Total Cell Count: 510 and 551
[4]
  Population Apoptotic (%): 76% and 74%
  Population Fragmented Nuclei (%): 2% and 5%
  Population Healthy Nuclei (%): 87% and 77%
  Population Hoechst High Intensity Objects (%): 19% and 14%
  Population Membrane Permeable-Phenotype (%): 0% and 1%
  Population Mitochondria Different-Phenotype (%): 79% and 60%
  Population Mitotic Cells (%): 23% and 25%
  Population Normal (%): 80% and 85%
  Population Pyknosed Nuclei (%): 10% and 17%
  Population Tubulin-Different-Phenotype (%): 99% and 96%
  Total Cell Count: 367 and 377
[5]
  Population Apoptotic (%): 66% and 70%
  Population Fragmented Nuclei (%): 10% and 12%
  Population Healthy Nuclei (%): 77% and 76%
  Population Hoechst High Intensity Objects (%): 11% and 12%
  Population Membrane Permeable-Phenotype (%): 5% and 7%
  Population Mitochondria Different-Phenotype (%): 10% and 11%
  Population Mitotic Cells (%): 33% and 29%
  Population Normal (%): 88% and 87%
  Population Pyknosed Nuclei (%): 11%
  Population Tubulin-Different-Phenotype (%): 83% and 80%
  Total Cell Count: 671 and 800
[6]
  Population Apoptotic (%): 74% and 73%
  Population Fragmented Nuclei (%): 6%
  Population Healthy Nuclei (%): 43% and 40%
  Population Hoechst High Intensity Objects (%): 27% and 19%
  Population Membrane Permeable-Phenotype (%): 12% and 9%
  Population Mitochondria Different-Phenotype (%): 61%
  Population Mitotic Cells (%): 25% and 26%
  Population Normal (%): 72% and 80%
  Population Pyknosed Nuclei (%): 50% and 52%
  Population Tubulin-Different-Phenotype (%): 74% and 70%
  Total Cell Count: 368 and 375
